# M1 ag = activates human CHRM1 receptor | P11229 | CHO-K1 hM1, Fluo-8 calcium fluorescence, agonist mode; 0% DMSO, 100% acetylcholine EC100 | hit rate 0.33% among 360,000 | activation, % at 3 µM;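 active = activation above the run's mean compound activation plus 3 SD, cut at about 16% in these data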;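 also: peak over basal fluorescence ratio within a 140 s kinetic read after compound addition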
# M1 PAM = positive allosteric modulators of human M1 muscarinic receptor | P11229 | CHO-K1 hM1, Fluo-8 calcium fluorescence, ACh EC20; 0% = ACh EC20, 100% = maximal ACh | AID 588819 | activation, % at 3 µM | hit rate 0.088% among 360,000; in the data active = activation above about 19%, passing the limit was not always enough
# CHRM1 antagonist = human CHRM1 antagonism | P11229 | CHO-K1 hM1, Fluo-8 calcium fluorescence, ACh EC80 antagonist | inhibition, % at 3 µM | hit rate 1.3% among 360,000 | AID 588852;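 active = percent inhibition above its own plate's cutoff, namely the mean of that plate's compound wells plus 3 SD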;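 also: peak over basal fluorescence ratio during 140 s after agonist addition; 0% = ACh EC80 plus DMSO and 100% = DMSO alone without agonist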
# TAAR1 ag = agonists of human TAAR1 | Q96RJ0 | CHO RD-HGA16 TAAR1, Fluo-8 calcium fluorescence; vehicle wells 0%, saturating PEA agonist 100% | activation, % at 3 µM | hit rate 0.99% among 360,000;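 active = activation above the mean activation of all test compounds in the run plus 3 SD, cut at about 38% in these data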
# Target sequence (Q96RJ0 whole entry, looked up): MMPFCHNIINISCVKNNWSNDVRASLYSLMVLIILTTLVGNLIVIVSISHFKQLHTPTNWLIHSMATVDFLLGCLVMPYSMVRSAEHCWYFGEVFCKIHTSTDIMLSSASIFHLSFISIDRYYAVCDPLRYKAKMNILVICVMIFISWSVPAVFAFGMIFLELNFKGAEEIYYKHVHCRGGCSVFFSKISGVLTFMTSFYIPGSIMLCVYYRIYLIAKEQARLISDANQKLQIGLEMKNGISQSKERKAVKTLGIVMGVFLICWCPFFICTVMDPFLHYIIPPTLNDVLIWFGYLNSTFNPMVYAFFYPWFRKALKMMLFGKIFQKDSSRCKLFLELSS
#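 Assay system – CHO-derived RD-HGA16 cells with stable Gα16 and human TAAR1 · Compound dosing – one-point dosing at 3 µM (nominal) · Incubation – 17-24 h seeding, 75 min 37 °C dye, 30 min RT · Measured by – kinetic Fluo-8 calcium fluorescence · Control set – DMSO vehicle as 0%, PEA at EC100 as 100% · Repeats – single well for each compound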
# TAAR1 antag = antagonists of human TAAR1; hit rate 1.5% among 360,000; Q96RJ0; inhibition, % at 3 µM; CHO RD-HGA16 TAAR1, Fluo-8 calcium fluorescence, antagonist;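 active = inhibition above a per-plate cutoff, the mean inhibition of test compounds on that plate plus 3 SD, cut at about 49% in these data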;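 also: 0% = DMSO plus EC80 beta-PEA response and 100% = DMSO alone without agonist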
#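 Assay system: CHO-derived RD-HGA16 cells stably expressing human TAAR1 plus Gα16. Timing: 140 s kinetic read after compound, 140 s after agonist. Technique: kinetic Fluo-8 calcium fluorescence measurement. Measure: % inhibition of agonist calcium response.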
# HTR2A ag = mouse HTR2A agonism via beta-arrestin recruitment. P35363. CHO-K1 mHTR2A beta-arrestin complementation, luminescence; percent of 30 µM serotonin response. activation, % at 7.6 µM. hit rate 0.66% among 360,000. AID 624169;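 active = activation above a run cutoff, the mean activation of all tested compounds plus 3 SD, cut at about 14% in these data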;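 also: 0% = plate median of compound wells and 100% = 30 µM serotonin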
# MOR ag counter = OPRM1 agonism in mouse HTR2A counterscreen; shares compounds with HTR2A ag; AID 624380; U2OS OPRM1 beta-arrestin PathHunter, luminescence; DMSO 0%, DAMGO 9.3 µM 100%; hit rate 5.3% among 2,300; activation, % at 9.3 µM;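 active = mean activation above the mean of DMSO-only wells plus 3 SD, cut at about 0.5% in these data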
# Target sequence (P35372 whole entry, looked up): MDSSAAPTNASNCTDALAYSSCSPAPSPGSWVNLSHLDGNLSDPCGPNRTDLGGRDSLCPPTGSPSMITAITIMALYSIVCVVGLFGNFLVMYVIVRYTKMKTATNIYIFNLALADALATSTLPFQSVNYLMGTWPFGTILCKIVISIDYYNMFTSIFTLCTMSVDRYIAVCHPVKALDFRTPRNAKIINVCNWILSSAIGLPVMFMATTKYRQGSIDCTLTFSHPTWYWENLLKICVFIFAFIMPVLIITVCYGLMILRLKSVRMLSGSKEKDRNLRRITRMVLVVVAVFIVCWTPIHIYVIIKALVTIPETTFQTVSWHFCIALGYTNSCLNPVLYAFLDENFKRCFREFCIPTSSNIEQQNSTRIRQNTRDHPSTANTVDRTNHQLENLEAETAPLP
# HTR2A ag conf = confirmation of mouse HTR2A serotonin receptor agonists; shares compounds with HTR2A ag; CHO-K1 PathHunter beta-arrestin recruitment, luminescence; DMSO 0%, 30 µM serotonin 100%; activation, % at 7.6 µM; hit rate 19% among 2,300; AID 624381;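 active = mean activation across triplicates above the hit threshold derived in the original primary screen, cut at about 15% in these data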
# TAAR1 nonsel count = nonselective antagonist in TAAR1 antagonist counter-screen; hit rate 77% among 2,400; AID 651780; counterscreen cell line, calcium fluorescence, antagonist mode; shares compounds with TAAR1 antag; inhibition, % at 3 µM; in the data active = inhibition above about 22%;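 also: CHO-Ga16 host cells stimulated with ATP at an EC80 level; 0% = agonist EC80 plus vehicle and 100% = vehicle without agonist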
# TAAR1 antag conf = human TAAR1 antagonism, confirmed | hit rate 40% among 2,400 | shares compounds with TAAR1 antag | TAAR1-expressing cells, fluorescence antagonist read-out | inhibition, % at 3 µM | AID 651785; in the data active = inhibition above about 49%;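 also: CHO-Ga16 host cells challenged with agonist PEA near its EC80; 0% = agonist at EC80 plus vehicle and 100% = vehicle with no agonist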
# Ga16 ag counter-1 = counter-screen for TAAR1 antagonists: nonselective Ga16 agonists. shares compounds with TAAR1 antag. Ga16-expressing cells, calcium fluorescence, agonist counterscreen. activation, % at 3 µM. hit rate 18% among 2,400. AID 651953; in the data active = activation above about 12%;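 also: 0% = vehicle wells and 100% = saturating stimulus response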
# TAAR1 ag count = TAAR1 agonism, antagonist counter-screen. activation, % at 3 µM. shares compounds with TAAR1 antag. hit rate 2% among 2,400. hTAAR1 cell line, fluorescence activation, agonist mode; in the data active = activation above about 37%;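 also: CHO cells stably expressing TAAR1 with calcium dye readout; 0% = DMSO vehicle and 100% = full agonist response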
# TAAR1 ag confirm = human TAAR1 agonism, confirmed | shares compounds with TAAR1 ag | CHO RD-HGA16 TAAR1, Fluo-8 calcium fluorescence; scaled: DMSO 0%, maximal phenethylamine 100% | activation, % at 3 µM | hit rate 82% among 2,400;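 active = activation above a cutoff set at the run's mean compound activation plus 3 SD, cut at about 39% in these data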
# Ga16 ag counter-2 = nonselective agonist in parental cells, TAAR1 agonist counter-screen; CHO-Ga16 parental, Fluo-8 calcium fluorescence; normalized to maximal ATP response, DMSO zero; AID 651787; shares compounds with TAAR1 ag; hit rate 50% among 2,400; activation, % at 3 µM;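 active = activation above the run cutoff, the mean activation over all tested wells plus 3 SD, cut at about 12% in these data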;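 also: 0% = DMSO wells and 100% = maximal ATP response on the peak over basal ratio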
# TAAR1 desensitize = TAAR1 response desensitization, agonist counter-screen; shares compounds with TAAR1 ag; CHO RD-HGA16 hTAAR1, Fluo-8 calcium, beta-PEA response inhibition; inhibition, % at 3 µM; hit rate 46% among 2,400; AID 651951;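 active = inhibition above the run cutoff, the mean inhibition of all test compounds plus 3 SD, cut at about 49% in these data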;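 also: beta-PEA stimulus applied at its EC80; loss of beta-PEA calcium signal after compound pretreatment read as receptor desensitization; 0% = DMSO with beta-PEA at EC80 and 100% = DMSO alone without agonist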
# Ga16 antag count = nonselective Ga16 antagonism, counter-screen; shares compounds with TAAR1 ag; CHO-Ga16 ATP-induced calcium, Fluo-8 fluorescence; inhibition, % at 3 µM; hit rate 39% among 2,400; AID 651952;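 active = inhibition above the plate's mean compound inhibition plus 3 SD, computed per plate, cut at about 22% in these data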;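 also: 0% = EC80 ATP with DMSO and 100% = DMSO wells without ATP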
# An asterisk follows results filed as active; . = no result given. Shown are actives, neighbours in structure and some others; about 3.9% of the full set was active somewhere.
SMILES,M1 ag,M1 PAM,CHRM1 antagonist,TAAR1 ag,TAAR1 antag,HTR2A ag,TAAR1 nonsel count,TAAR1 antag conf,Ga16 ag counter-1,TAAR1 ag count,others
O=C(Nc1ccc(N2CCN(C(=O)c3ccccc3)CC2)c(Cl)c1)c1ccc(Br)o1,-1.7,-5.5,8.5,16.7,68.5*,9.5,35.1*,46.9,8.4,5.2,
COCCN(Cc1ccccc1)C(=O)c1cc(-c2ccc(OC)c(OC)c2)nc2ccccc12,1.4,2.6,16.3,4.0,62.2*,17.2*,26.1*,44.6,5.6,8.7,MOR ag counter=-0.5;HTR2A ag conf=-1.3
O=C(CCC(=O)c1ccc(Cl)cc1)OCc1nc2ccsc2c(=O)[nH]1,-0.8,0.1,2.5,2.8,-35.2,4.7,.,.,.,.,
O=C(O)C1C2C=CC(C2)C1C(=O)NCCc1cccc(Cl)c1 (configuration not stated),-4.2,-0.6,-3.4,.,.,31.6*,.,.,.,.,MOR ag counter=-0.3;HTR2A ag conf=5.2;Ga16 ag counter-2=1.4;Ga16 antag count=9.8
COc1ccccc1NC(=O)Nc1nc(CC(=O)N2CCN(c3ccccc3F)CC2)cs1,-0.6,-0.8,14.7,15.4,64.7*,14.7*,29.3*,48.4,10.0,10.8,MOR ag counter=-0.2;HTR2A ag conf=-0.1
COc1ccccc1N1CCN(C(=O)CN2C(=O)c3cccc4cccc(c34)C2=O)CC1,-7.2,6.2,-8.3,3.8,19.4,-1.6,.,.,.,.,
O=C(N/N=C/c1ccc2cccc(OCc3ccccc3)c2n1)c1ccc(Br)cc1,-0.6,-5.5,24.8,9.6,61.9*,-10.5,21.0,46.9,4.5,2.0,
O=C1CN(CC(=O)NC2CCCc3ccccc32)CCN1 (configuration not stated),-4.8,2.9,-5.2,10.1,4.3,-0.3,.,.,.,.,
COc1cccc(-c2nc(NC3CCCC3)c3ccccc3n2)c1O,-0.5,-8.3,6.3,8.2,61.4*,77.5*,21.5*,52.6*,7.5,12.2,MOR ag counter=-0.1;HTR2A ag conf=81.2*
O=C(O)C1CCCCC1C(=O)NCCc1cccc(Cl)c1 (configuration not stated),-0.3,0.3,7.8,89.8*,68.4*,34.6*,.,.,.,.,MOR ag counter=-0.4;HTR2A ag conf=-0.8;TAAR1 ag confirm=87.9*;Ga16 ag counter-2=2.3;TAAR1 desensitize=69.5*;Ga16 antag count=-1.4
CCOc1ccc(S(=O)(=O)Nc2cccc(C(=O)N3CCN(c4ccccc4O)CC3)c2)cc1,5.0,18.0,16.1,11.0,36.0,7.9,.,.,.,.,
Cc1ccc(S(=O)(=O)NCCc2ccncc2)cc1[N+](=O)[O-],-6.3,4.6,-8.6,6.4,-6.8,4.8,.,.,.,.,
CC(CCc1ccccc1)NC(=O)c1ccccc1F (configuration not stated),-4.2,4.6,-10.5,0.8,-7.3,-3.2,.,.,.,.,
O=C(NCCc1ccc(Cl)cc1)c1ccc2[nH]c(=O)c(=O)[nH]c2c1,0.8,15.9,-14.7,3.0,-1.9,-2.2,.,.,.,.,
C/C(=N\NC(=O)C(=O)Nc1c(C)n(C)n(-c2ccccc2)c1=O)c1ccncc1,-5.4,12.6,-8.5,4.9,-13.7,1.4,.,.,.,.,
O[C@@H](c1cc(C(F)(F)F)nc2c(C(F)(F)F)cccc12)[C@H]1CCCCN1,3.0,7.5,-19.5,45.2*,30.1,25.7*,.,.,.,.,MOR ag counter=0.9*;HTR2A ag conf=14.3;TAAR1 ag confirm=51.4*;Ga16 ag counter-2=24.4*;TAAR1 desensitize=42.9;Ga16 antag count=37.0*
Cc1ccc(/C(=N\S(=O)(=O)c2ccc(Br)cc2)Nc2ccccc2C)cc1,-2.9,5.4,-4.5,-1.3,13.6,14.6*,.,.,.,.,MOR ag counter=-0.1;HTR2A ag conf=9.4
CC(=O)c1cccc(OCC(O)CNCC2COc3ccccc3O2)c1 (configuration not stated),-1.2,5.6,-3.8,46.1*,9.8,26.0*,.,.,.,.,MOR ag counter=-0.3;HTR2A ag conf=59.0*;TAAR1 ag confirm=69.9*;Ga16 ag counter-2=5.8;TAAR1 desensitize=41.8;Ga16 antag count=16.6
Cc1ccc(NC(=O)c2cc(-c3ccc(C)c(C)c3O)n[nH]2)cc1C,-3.7,7.6,0.4,0.7,13.1,-3.0,.,.,.,.,
Cc1c[nH]c(=O)c([N+](=O)[O-])c1,3.5,19.4,-8.9,-0.8,-2.2,4.2,.,.,.,.,
O=C(COC(=O)Cc1ccsc1)Nc1ccccc1Cl,-3.9,2.3,-0.1,-0.8,-6.5,-1.5,.,.,.,.,
Cn1c(Cl)cnc1C(O)(c1ccccc1)c1ccccc1,-4.4,1.0,-10.4,0.1,-7.0,7.6,.,.,.,.,
CCCOC1CCCN(C(=O)c2ccc3oc(C(C)C)nc3c2)C1 (configuration not stated),-2.5,11.0,-17.1,1.4,-3.8,2.1,.,.,.,.,
CN(C)c1nc(N(C)C)n(Cc2c(Cl)cccc2Cl)n1,-12.7,10.2,-8.8,4.7,1.0,24.9*,.,.,.,.,MOR ag counter=-0.7;HTR2A ag conf=-3.1
C=CC[C@@H](CC(=O)OC(C)(C)C)C(=O)OC[C@H]1CCCN1C(=O)[C@@H](CC=C)CC(=O)N[C@H](CO)Cc1ccccc1,-2.0,-9.9,11.5,17.4,60.9*,5.3,35.6*,43.1,7.6,7.0,
COc1ccc(C(=O)CC(=O)C(=O)NCCc2cccc(C)c2)cc1,-7.3,7.4,-17.1,84.2*,80.0*,16.7*,.,.,.,.,MOR ag counter=-0.5;HTR2A ag conf=-2.9;TAAR1 ag confirm=93.9*;Ga16 ag counter-2=2.3;TAAR1 desensitize=83.8*;Ga16 antag count=-0.4

# Bioassay records: PubChem BioAssay, The Scripps Research Institute Molecular Screening Center
